Measured values: ChEMBL document CHEMBL4196175, “First SAR Study for Overriding NRAS Mutant Driven Acute Myeloid Leukemia” (J Med Chem, 2018)
The source made the active and inactive calls. No cut-off for these calls is given here.

Tests used:
[1] = target: Activated CDC42 kinase 1 (Homo sapiens, UniProt Q07912); assay: Inhibition of ACK1 (unknown origin) by radiometric biochemical kinase assay
[2] = target: T1, Mitogen-activated protein kinase kinase kinase kinase 2 (Homo sapiens, UniProt Q12851); assay: Inhibition of GCK (unknown origin) by radiometric biochemical kinase assay
T1 sequence (Q12851 whole entry): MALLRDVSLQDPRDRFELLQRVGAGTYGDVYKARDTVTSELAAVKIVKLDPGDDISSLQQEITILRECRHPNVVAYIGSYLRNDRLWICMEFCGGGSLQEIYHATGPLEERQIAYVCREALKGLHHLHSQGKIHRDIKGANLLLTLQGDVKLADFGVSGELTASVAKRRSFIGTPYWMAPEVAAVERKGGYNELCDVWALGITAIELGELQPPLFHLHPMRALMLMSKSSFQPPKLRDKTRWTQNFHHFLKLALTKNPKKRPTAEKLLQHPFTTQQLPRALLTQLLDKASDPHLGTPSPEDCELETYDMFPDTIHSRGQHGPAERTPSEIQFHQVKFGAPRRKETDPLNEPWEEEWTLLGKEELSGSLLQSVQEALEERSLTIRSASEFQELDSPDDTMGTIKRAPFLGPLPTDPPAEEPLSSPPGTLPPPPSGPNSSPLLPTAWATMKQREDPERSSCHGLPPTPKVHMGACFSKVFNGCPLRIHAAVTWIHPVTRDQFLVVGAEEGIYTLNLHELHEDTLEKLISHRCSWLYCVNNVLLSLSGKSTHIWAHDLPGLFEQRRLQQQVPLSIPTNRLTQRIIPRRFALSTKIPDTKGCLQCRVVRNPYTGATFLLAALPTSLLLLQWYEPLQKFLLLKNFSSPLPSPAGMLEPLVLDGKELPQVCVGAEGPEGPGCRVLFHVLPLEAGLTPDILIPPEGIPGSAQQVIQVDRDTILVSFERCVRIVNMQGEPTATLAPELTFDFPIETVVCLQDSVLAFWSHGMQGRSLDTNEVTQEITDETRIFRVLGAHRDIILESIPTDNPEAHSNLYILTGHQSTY

[3] = Growth inhibition of parental mouse BA/F3 cells after 72 hrs by celltiter-glo assay; assay type: cell-based, BaF3
[4] = species on record: Mus musculus; assay: Inhibition of ACK1/GCK in mouse BA/F3 cells assessed as reduction in NRAS-G12D mutant-mediated cell proliferation after 72 hrs by celltiter-glo assay; assay type: cell-based
[5] = tested on: OCI-AML-3; assay: Growth inhibition of human OCI-AML3 cells harboring NRAS-Q61L mutant after 72 hrs by celltiter-glo assay; assay type: functional; details: OCI-AML-3, 72 h
[6] = Growth inhibition of parental human U937 cells after 72 hrs by celltiter-glo assay; assay type: cell-based, U-937
[7] = Metabolic stability in human liver microsomes assessed as compound remaining at 1 uM after 30 mins; assay type: ADME, microsome; details: read-out: Stability
[8] = Metabolic stability in dog liver microsomes assessed as compound remaining at 1 uM after 30 mins; assay type: ADME, Canis lupus familiaris, microsome; details: read-out: Stability
[9] = Metabolic stability in rat liver microsomes assessed as compound remaining at 1 uM after 30 mins; assay type: ADME, microsome; details: read-out: Stability
[10] = Metabolic stability in mouse liver microsomes assessed as compound remaining at 1 uM after 30 mins; assay type: ADME, microsome; details: read-out: Stability
[11] = target: T2, CYP1A2 (Homo sapiens, UniProt P05177); assay: Inhibition of CYP1A2 (unknown origin) assessed as activity remaining at 10 uM relative to control; assay type: ADME; details: read-out: Activity
T2 sequence (P05177 whole entry): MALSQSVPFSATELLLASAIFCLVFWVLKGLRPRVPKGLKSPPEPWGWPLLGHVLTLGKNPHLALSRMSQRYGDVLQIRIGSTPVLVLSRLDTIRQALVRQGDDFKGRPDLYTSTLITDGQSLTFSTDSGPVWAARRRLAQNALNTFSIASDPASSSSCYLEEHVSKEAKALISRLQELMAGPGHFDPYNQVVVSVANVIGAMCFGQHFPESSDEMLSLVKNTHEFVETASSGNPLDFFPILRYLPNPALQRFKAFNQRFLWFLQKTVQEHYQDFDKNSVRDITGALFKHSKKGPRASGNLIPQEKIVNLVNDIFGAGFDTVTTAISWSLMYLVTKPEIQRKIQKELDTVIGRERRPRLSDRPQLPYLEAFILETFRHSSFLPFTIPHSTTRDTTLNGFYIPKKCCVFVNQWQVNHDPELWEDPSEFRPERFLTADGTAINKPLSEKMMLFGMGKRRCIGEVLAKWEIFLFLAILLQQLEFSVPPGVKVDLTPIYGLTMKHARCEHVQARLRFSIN

[12] = target: CYP2C9 (Homo sapiens, UniProt P11712); assay: Inhibition of CYP2C9 (unknown origin) assessed as activity remaining at 10 uM relative to control; assay type: ADME; details: read-out: Activity
Chain of CYP2C9 (P11712 whole entry): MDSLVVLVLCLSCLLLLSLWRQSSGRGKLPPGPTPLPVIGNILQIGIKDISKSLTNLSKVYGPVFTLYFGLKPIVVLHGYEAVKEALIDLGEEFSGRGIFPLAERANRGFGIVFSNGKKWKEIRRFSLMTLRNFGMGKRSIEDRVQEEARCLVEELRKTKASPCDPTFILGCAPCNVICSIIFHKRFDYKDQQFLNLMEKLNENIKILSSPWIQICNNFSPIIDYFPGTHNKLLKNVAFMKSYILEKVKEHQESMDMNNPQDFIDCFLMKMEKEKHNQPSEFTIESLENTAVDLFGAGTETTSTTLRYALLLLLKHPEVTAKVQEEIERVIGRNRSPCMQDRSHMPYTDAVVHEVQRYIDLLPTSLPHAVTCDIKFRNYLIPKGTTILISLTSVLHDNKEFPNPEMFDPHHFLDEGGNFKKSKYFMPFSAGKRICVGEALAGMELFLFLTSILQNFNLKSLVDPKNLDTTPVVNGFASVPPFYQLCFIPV

[13] = target: CYP2D6 (Homo sapiens, UniProt P10635); assay: Inhibition of CYP2D6 (unknown origin) assessed as activity remaining at 10 uM relative to control; assay type: ADME; details: read-out: Activity
Chain of CYP2D6 (P10635 whole entry): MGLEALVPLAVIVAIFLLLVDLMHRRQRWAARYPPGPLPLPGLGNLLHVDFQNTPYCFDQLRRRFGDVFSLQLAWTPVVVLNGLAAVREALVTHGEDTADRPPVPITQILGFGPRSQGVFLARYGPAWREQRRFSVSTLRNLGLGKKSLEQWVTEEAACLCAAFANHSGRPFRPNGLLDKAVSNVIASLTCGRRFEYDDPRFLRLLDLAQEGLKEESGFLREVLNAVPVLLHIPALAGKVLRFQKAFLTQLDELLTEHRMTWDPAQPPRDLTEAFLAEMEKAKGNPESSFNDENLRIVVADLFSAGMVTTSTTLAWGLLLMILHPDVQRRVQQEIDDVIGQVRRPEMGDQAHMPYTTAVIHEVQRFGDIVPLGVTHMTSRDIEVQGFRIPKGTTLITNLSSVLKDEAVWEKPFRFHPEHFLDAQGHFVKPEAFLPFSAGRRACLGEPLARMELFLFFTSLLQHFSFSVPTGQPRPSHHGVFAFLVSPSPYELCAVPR

[14] = target: CYP3A4 (Homo sapiens, UniProt P08684); assay: Inhibition of CYP3A4 (unknown origin) assessed as activity remaining at 10 uM relative to control; assay type: ADME; details: read-out: Activity
Chain of CYP3A4 (P08684 whole entry): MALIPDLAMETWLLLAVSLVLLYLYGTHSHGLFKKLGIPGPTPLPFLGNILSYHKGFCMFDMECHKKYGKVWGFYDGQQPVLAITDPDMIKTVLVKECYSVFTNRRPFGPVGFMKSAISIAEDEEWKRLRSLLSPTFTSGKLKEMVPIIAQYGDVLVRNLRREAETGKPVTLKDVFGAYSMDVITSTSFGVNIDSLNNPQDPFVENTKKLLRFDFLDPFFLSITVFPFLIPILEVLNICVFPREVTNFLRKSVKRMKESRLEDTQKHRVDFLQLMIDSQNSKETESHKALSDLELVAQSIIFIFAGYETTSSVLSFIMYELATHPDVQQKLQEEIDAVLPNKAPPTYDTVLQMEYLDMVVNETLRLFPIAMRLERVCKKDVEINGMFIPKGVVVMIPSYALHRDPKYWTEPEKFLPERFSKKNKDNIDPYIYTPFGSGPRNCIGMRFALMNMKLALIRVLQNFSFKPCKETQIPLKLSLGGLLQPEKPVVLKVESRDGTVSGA

[15] = tested on: BaF3; assay: Induction of apoptosis in mouse BA/F3 cells expressing NRAS-G12D mutant assessed as increase in cleaved PARP levels at 1 uM after 24 hrs by Western blot analysis; assay type: functional, cell-based
In short: (§1)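 Cells treated 24 h with indicated concentrations (1 µM; 5 µM also used in Ba/F3-NRAS-G12D); cleaved PARP, cleaved caspase 3, bcl-2 and MCL1 detected by western blot with actin as loading control.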

[16] = tested on: BaF3; assay: Induction of apoptosis in mouse BA/F3 cells expressing NRAS-G12D mutant assessed as increase in cleaved caspase-3 levels at 1 uM after 24 hrs by Western blot analysis; assay type: functional, cell-based; in short: as §1
[17] = tested on: BaF3; assay: Induction of apoptosis in mouse BA/F3 cells expressing NRAS-G12D mutant assessed as decrease in bcl2 levels at 1 uM after 24 hrs by Western blot analysis; assay type: functional, cell-based; in short: as §1
[18] = tested on: BaF3; assay: Induction of apoptosis in mouse BA/F3 cells expressing NRAS-G12D mutant assessed as decrease in MCL1 levels at 1 uM after 24 hrs by Western blot analysis; assay type: functional, cell-based; in short: as §1
[19] = tested on: OCI-AML-3; assay: Cell cycle arrest in human OCI-AML3 cells harboring NRAS Q61L mutant assessed as accumulation at G0/G1 phase at 1 uM after 24 hrs by propidium iodide staining based FACS analysis; assay type: functional
In short: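 OCI-AML3 cells treated 24 h at indicated concentrations, including 1 µM; cell-cycle phase distribution measured by flow cytometry after propidium iodide staining.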

[20] = tested on: OCI-AML-3; assay: Inhibition of anchorage-independent cell growth in human OCI-AML3 cells harboring NRAS Q61L mutant assessed as reduction in colony number at 0.1 to 1 uM after 14 days by iodonitrotetrazolium chloride staining-based soft agar assay; assay type: functional
In short: (§2)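 OCI-AML3 cells embedded in 0.7% low-melting agar, incubated 2 weeks with compound at 0.1 or 1 µM; colony number and colony size per well measured by automated image analysis; n = 3 per condition, SD, one-way ANOVA.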

[21] = tested on: OCI-AML-3; assay: Inhibition of anchorage-independent cell growth in human OCI-AML3 cells harboring NRAS Q61L mutant assessed as reduction in colony size at 0.1 to 1 uM after 14 days by iodonitrotetrazolium chloride staining-based soft agar assay; assay type: functional; in short: as §2
[22] = tested on: BaF3; assay: Antileukemic activity against mouse BA/F3 cells harboring NRAS-G12D mutant/luciferase allografted in immunodeficient mouse at 8 mg/kg/day, po qd administered on day 6 post implantation measured on day 20 post implantation by bioluminescence imaging method; assay type: functional, organism-based
In short: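 Immunodeficient mice injected via tail vein with Ba/F3-NRAS-G12D/Luc cells, dosed orally once daily (8 or 15 mg/kg/day) or vehicle for 3 weeks, n=4 per cohort; bioluminescence imaged every two days after luciferin 150 mg/kg, quantified by bio-photonic analysis.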

[23] = tested on: BaF3; assay: Antileukemic activity against mouse BA/F3 cells harboring NRAS-G12D mutant allografted in immunodeficient mouse assessed as median survival time at 8 mg/kg/day, po qd administered on day 6 post implantation (reference value: 23 days); assay type: functional
[24] = tested on: OCI-AML-3; assay: Antileukemic activity against human OCI-AML3 cells harboring NRAS-Q61L mutant xenografted in immunodeficient mouse assessed as tumor volume at 8 mg/kg/day, po qd administered on day 21 post implantation measured on […] (reference value: 100%); assay type: functional
[25] = tested on: OCI-AML-3; assay: Growth inhibition of ACK1/GCK knockdown human OCI-AML3 cells harboring NRAS-Q61L mutant at 0.2 uM after 72 hrs by celltiter-glo assay; assay type: functional, cell-based

Chain of Activated CDC42 kinase 1 (Q07912 whole entry): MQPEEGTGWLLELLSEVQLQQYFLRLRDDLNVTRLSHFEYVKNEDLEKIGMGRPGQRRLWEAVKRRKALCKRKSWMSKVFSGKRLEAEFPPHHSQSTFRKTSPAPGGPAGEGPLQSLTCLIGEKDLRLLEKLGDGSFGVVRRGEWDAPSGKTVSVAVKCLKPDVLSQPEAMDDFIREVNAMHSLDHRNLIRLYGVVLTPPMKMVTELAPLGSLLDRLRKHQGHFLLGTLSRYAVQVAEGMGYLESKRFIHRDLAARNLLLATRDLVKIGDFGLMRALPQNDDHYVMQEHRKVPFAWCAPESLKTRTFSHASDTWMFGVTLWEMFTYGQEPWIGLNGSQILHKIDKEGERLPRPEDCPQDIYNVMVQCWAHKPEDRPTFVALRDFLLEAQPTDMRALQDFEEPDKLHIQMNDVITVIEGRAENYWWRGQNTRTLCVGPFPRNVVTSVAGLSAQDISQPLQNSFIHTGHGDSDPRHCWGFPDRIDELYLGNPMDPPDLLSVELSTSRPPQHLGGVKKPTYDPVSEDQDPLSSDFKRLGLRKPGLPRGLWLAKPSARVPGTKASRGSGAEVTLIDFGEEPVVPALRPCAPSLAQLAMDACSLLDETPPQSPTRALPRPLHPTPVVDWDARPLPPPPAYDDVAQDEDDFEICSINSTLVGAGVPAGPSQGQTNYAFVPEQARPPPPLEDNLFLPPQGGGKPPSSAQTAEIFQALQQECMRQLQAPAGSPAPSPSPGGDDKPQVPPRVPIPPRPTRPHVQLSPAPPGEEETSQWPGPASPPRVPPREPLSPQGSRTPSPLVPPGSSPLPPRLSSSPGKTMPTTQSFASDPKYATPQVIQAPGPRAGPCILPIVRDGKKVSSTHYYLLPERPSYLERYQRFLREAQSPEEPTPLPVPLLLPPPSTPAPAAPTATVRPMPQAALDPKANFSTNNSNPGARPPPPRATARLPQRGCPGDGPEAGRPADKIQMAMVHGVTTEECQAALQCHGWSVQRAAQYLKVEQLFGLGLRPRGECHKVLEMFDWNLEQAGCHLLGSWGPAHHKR

In the case of `Cc1ccc(Nc2ncc3c(n2)N(C)C(=O)N(c2cc(NC(=O)c4cccc(C(F)(F)F)c4)ccc2C)C3)cn1`, the IC50 [1] is reported as 0.025 µM, the IC50 [2] is reported as 0.008 µM and the GI50 at 72 h [3] is reported as 1.03 µM. For the same compound, the GI50 [4] was 0.081 µM, the GI50 [5] was 0.219 µM and the GI50 at 72 h [6] was 4.38 µM. For the same compound, the remaining at 0.5 h, 1 µM [7] was 78.6%, the remaining at 0.5 h, 1 µM [8] was 55.3% and the remaining at 0.5 h, 1 µM [9] was 84.8%. For the same compound, the remaining at 0.5 h, 1 µM [10] was 80.5%, the activity at 10 µM [11] was 93.2% and the activity at 10 µM [12] was 27%. For the same compound, the activity at 10 µM [13] was 68.4%, the activity at 10 µM [14] was over 100% and the Activity [15] was “Active”. The Activity [16] was “Active”, the Activity [17] was “Active” and the Activity [18] was “Active”. For the same compound, the Activity [19] was “Active”, the “growth inhibition (GI)” value [20] was “Active” and the “growth inhibition (GI)” value [21] was “Active”. For the same compound, the Activity [22] was “Active”, the MSD [23] was 31 days and the Activity [24] was 53.8%. For the same compound, the “growth inhibition (GI)” value [25] was “Active”.
